From ChEMBL document CHEMBL5058577, “EUbOPEN Chemogenomics Library 2 (Multiplex)” (2022)

Test system: Fibroblast
Experiment: Multiplex assay against human fibroblast
Assay type: toxicity, cell-based
In short: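 Live cells were stained at seeding with Hoechst33342, BioTracker Green Microtubule Cytoskeleton Dye, MitoTracker Red and Annexin V Alexa Fluor 680, then imaged on a CQ1 microscope at 37°C and 5% CO2 after compound addition. CellPathfinder machine-learning gating split cells into Hoechst high-intensity objects or normal cells. Normal cells were split into healthy, pyknosed or fragmented nuclei, and pyknosed cells into mitotic or apoptotic. Tubulin, mitochondrial-mass and membrane-permeability phenotypes are per cents of healthy-nucleus cells.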

[1] = 12 h, 1 µM, compound concentration 1 uM, replicate 1
[2] = 12 h, 1 µM, compound concentration 1 uM, replicate 2
[3] = 12 h, 10 µM, compound concentration 10 uM, replicate 1
[4] = 12 h, 10 µM, compound concentration 10 uM, replicate 2
[5] = 24 h, 1 µM, compound concentration 1 uM, replicate 1
[6] = 24 h, 1 µM, compound concentration 1 uM, replicate 2
[7] = 24 h, 10 µM, compound concentration 10 uM, replicate 1
[8] = 24 h, 10 µM, compound concentration 10 uM, replicate 2
[9] = 48 h, 1 µM, compound concentration 1 uM, replicate 1
[10] = 48 h, 1 µM, compound concentration 1 uM, replicate 2
[11] = 48 h, 10 µM, compound concentration 10 uM, replicate 1
[12] = 48 h, 10 µM, compound concentration 10 uM, replicate 2

C[C@H]1[C@H]2CC[C@H]3[C@@H]4CC=C5C[C@@H](N(C)C)CC[C@]5(C)[C@H]4CC[C@]23CN1C [CONESSINE]
Population Apoptotic (%) [1]: 45% | Population Fragmented Nuclei (%) [1]: 15% | Population Healthy Nuclei (%) [1]: 73% | Population Hoechst High Intensity Objects (%) [1]: 1% | Population Membrane Permeable-Phenotype (%) [1]: 0% | Population Mitochondria Different-Phenotype (%) [1]: 8% | Population Mitotic Cells (%) [1]: 55% | Population Normal (%) [1]: 98% | Population Pyknosed Nuclei (%) [1]: 11% | Population Tubulin-Different-Phenotype (%) [1]: 19% | Total Cell Count [1]: 174 | Population Apoptotic (%) [2]: 29% | Population Fragmented Nuclei (%) [2]: 33% | Population Healthy Nuclei (%) [2]: 41% | Population Hoechst High Intensity Objects (%) [2]: 2% | Population Membrane Permeable-Phenotype (%) [2]: 7% | Population Mitochondria Different-Phenotype (%) [2]: 2% | Population Mitotic Cells (%) [2]: 70% | Population Normal (%) [2]: 97% | Population Pyknosed Nuclei (%) [2]: 24% | Population Tubulin-Different-Phenotype (%) [2]: 46% | Total Cell Count [2]: 101 | Population Apoptotic (%) [3]: 37% | Population Fragmented Nuclei (%) [3]: 26% | Population Healthy Nuclei (%) [3]: 60% | Population Hoechst High Intensity Objects (%) [3]: 3% | Population Membrane Permeable-Phenotype (%) [3]: 5% | Population Mitochondria Different-Phenotype (%) [3]: 10% | Population Mitotic Cells (%) [3]: 62% | Population Normal (%) [3]: 96% | Population Pyknosed Nuclei (%) [3]: 13% | Population Tubulin-Different-Phenotype (%) [3]: 32% | Total Cell Count [3]: 189 | Population Apoptotic (%) [4]: 43% | Population Healthy Nuclei (%) [4]: 45% | Population Membrane Permeable-Phenotype (%) [4]: 8% | Population Mitochondria Different-Phenotype (%) [4]: 4% | Population Mitotic Cells (%) [4]: 56% | Population Pyknosed Nuclei (%) [4]: 28% | Population Tubulin-Different-Phenotype (%) [4]: 58% | Total Cell Count [4]: 110 | Population Apoptotic (%) [5]: 43% | Population Fragmented Nuclei (%) [5]: 13% | Population Healthy Nuclei (%) [5]: 73% | Population Hoechst High Intensity Objects (%) [5]: 2% | Population Membrane Permeable-Phenotype (%) [5]: 1% | Population Mitochondria Different-Phenotype (%) [5]: 4% | Population Mitotic Cells (%) [5]: 56% | Population Normal (%) [5]: 97% | Population Pyknosed Nuclei (%) [5]: 13% | Population Tubulin-Different-Phenotype (%) [5]: 22% | Total Cell Count [5]: 175 | Population Apoptotic (%) [6]: 40% | Population Fragmented Nuclei (%) [6]: 27% | Population Healthy Nuclei (%) [6]: 48% | Population Hoechst High Intensity Objects (%) [6]: 4% | Population Membrane Permeable-Phenotype (%) [6]: 13% | Population Mitochondria Different-Phenotype (%) [6]: 6% | Population Mitotic Cells (%) [6]: 59% | Population Normal (%) [6]: 95% | Population Pyknosed Nuclei (%) [6]: 24% | Population Tubulin-Different-Phenotype (%) [6]: 61% | Total Cell Count [6]: 95 | Population Apoptotic (%) [7]: 64% | Population Fragmented Nuclei (%) [7]: 28% | Population Healthy Nuclei (%) [7]: 61% | Population Hoechst High Intensity Objects (%) [7]: 3% | Population Membrane Permeable-Phenotype (%) [7]: 1% | Population Mitochondria Different-Phenotype (%) [7]: 7% | Population Mitotic Cells (%) [7]: 35% | Population Normal (%) [7]: 96% | Population Pyknosed Nuclei (%) [7]: 9% | Population Tubulin-Different-Phenotype (%) [7]: 27% | Total Cell Count [7]: 190 | Population Apoptotic (%) [8]: 36% | Population Healthy Nuclei (%) [8]: 39% | Population Hoechst High Intensity Objects (%) [8]: 2% | Population Membrane Permeable-Phenotype (%) [8]: 7% | Population Mitotic Cells (%) [8]: 63% | Population Normal (%) [8]: 97% | Population Pyknosed Nuclei (%) [8]: 32% | Population Tubulin-Different-Phenotype (%) [8]: 60% | Total Cell Count [8]: 106 | Population Apoptotic (%) [9]: 50% | Population Fragmented Nuclei (%) [9]: 17% | Population Healthy Nuclei (%) [9]: 73% | Population Hoechst High Intensity Objects (%) [9]: 5% | Population Membrane Permeable-Phenotype (%) [9]: 0% | Population Mitochondria Different-Phenotype (%) [9]: 3% | Population Mitotic Cells (%) [9]: 50% | Population Normal (%) [9]: 94% | Population Pyknosed Nuclei (%) [9]: 9% | Population Tubulin-Different-Phenotype (%) [9]: 27% | Total Cell Count [9]: 178 | Population Apoptotic (%) [10]: 47% | Population Fragmented Nuclei (%) [10]: 37% | Population Healthy Nuclei (%) [10]: 45% | Population Hoechst High Intensity Objects (%) [10]: 0% | Population Membrane Permeable-Phenotype (%) [10]: 17% | Population Mitochondria Different-Phenotype (%) [10]: 8% | Population Mitotic Cells (%) [10]: 52% | Population Normal (%) [10]: 99% | Population Pyknosed Nuclei (%) [10]: 16% | Population Tubulin-Different-Phenotype (%) [10]: 63% | Total Cell Count [10]: 104 | Population Apoptotic (%) [11]: 66% | Population Fragmented Nuclei (%) [11]: 26% | Population Healthy Nuclei (%) [11]: 62% | Population Hoechst High Intensity Objects (%) [11]: 6% | Population Membrane Permeable-Phenotype (%) [11]: 0% | Population Mitochondria Different-Phenotype (%) [11]: 4% | Population Mitotic Cells (%) [11]: 33% | Population Normal (%) [11]: 93% | Population Pyknosed Nuclei (%) [11]: 10% | Population Tubulin-Different-Phenotype (%) [11]: 25% | Total Cell Count [11]: 190 | Population Apoptotic (%) [12]: 27% | Population Fragmented Nuclei (%) [12]: 29% | Population Healthy Nuclei (%) [12]: 48% | Population Hoechst High Intensity Objects (%) [12]: 2% | Population Membrane Permeable-Phenotype (%) [12]: 8% | Population Mitochondria Different-Phenotype (%) [12]: 6% | Population Mitotic Cells (%) [12]: 72% | Population Normal (%) [12]: 97% | Population Pyknosed Nuclei (%) [12]: 22% | Population Tubulin-Different-Phenotype (%) [12]: 62% | Total Cell Count [12]: 102

Cl.Clc1ccc2nsnc2c1NC1=NCCN1 [TIZANIDINE HYDROCHLORIDE]
Population Apoptotic (%) [1]: 38% | Population Fragmented Nuclei (%) [1]: 10% | Population Healthy Nuclei (%) [1]: 72% | Population Hoechst High Intensity Objects (%) [1]: 3% | Population Membrane Permeable-Phenotype (%) [1]: 0% | Population Mitochondria Different-Phenotype (%) [1]: 4% | Population Mitotic Cells (%) [1]: 61% | Population Normal (%) [1]: 96% | Population Pyknosed Nuclei (%) [1]: 17% | Population Tubulin-Different-Phenotype (%) [1]: 21% | Total Cell Count [1]: 155 | Population Apoptotic (%) [2]: 33% | Population Fragmented Nuclei (%) [2]: 24% | Population Healthy Nuclei (%) [2]: 49% | Population Hoechst High Intensity Objects (%) [2]: 4% | Population Membrane Permeable-Phenotype (%) [2]: 5% | Population Mitochondria Different-Phenotype (%) [2]: 5% | Population Mitotic Cells (%) [2]: 66% | Population Normal (%) [2]: 95% | Population Pyknosed Nuclei (%) [2]: 25% | Population Tubulin-Different-Phenotype (%) [2]: 50% | Total Cell Count [2]: 182 | Population Apoptotic (%) [3]: 36% | Population Fragmented Nuclei (%) [3]: 18% | Population Healthy Nuclei (%) [3]: 60% | Population Hoechst High Intensity Objects (%) [3]: 4% | Population Membrane Permeable-Phenotype (%) [3]: 0% | Population Mitochondria Different-Phenotype (%) [3]: 8% | Population Mitotic Cells (%) [3]: 64% | Population Normal (%) [3]: 95% | Population Pyknosed Nuclei (%) [3]: 20% | Population Tubulin-Different-Phenotype (%) [3]: 29% | Total Cell Count [3]: 129 | Population Apoptotic (%) [4]: 21% | Population Fragmented Nuclei (%) [4]: 24% | Population Healthy Nuclei (%) [4]: 45% | Population Membrane Permeable-Phenotype (%) [4]: 7% | Population Mitochondria Different-Phenotype (%) [4]: 7% | Population Mitotic Cells (%) [4]: 78% | Population Pyknosed Nuclei (%) [4]: 29% | Population Tubulin-Different-Phenotype (%) [4]: 33% | Total Cell Count [4]: 143 | Population Apoptotic (%) [5]: 52% | Population Fragmented Nuclei (%) [5]: 6% | Population Healthy Nuclei (%) [5]: 76% | Population Hoechst High Intensity Objects (%) [5]: 2% | Population Membrane Permeable-Phenotype (%) [5]: 0% | Population Mitochondria Different-Phenotype (%) [5]: 0% | Population Mitotic Cells (%) [5]: 47% | Population Normal (%) [5]: 97% | Population Pyknosed Nuclei (%) [5]: 16% | Population Tubulin-Different-Phenotype (%) [5]: 16% | Total Cell Count [5]: 146 | Population Apoptotic (%) [6]: 42% | Population Fragmented Nuclei (%) [6]: 26% | Population Healthy Nuclei (%) [6]: 49% | Population Hoechst High Intensity Objects (%) [6]: 4% | Population Membrane Permeable-Phenotype (%) [6]: 9% | Population Mitochondria Different-Phenotype (%) [6]: 4% | Population Mitotic Cells (%) [6]: 57% | Population Normal (%) [6]: 95% | Population Pyknosed Nuclei (%) [6]: 24% | Population Tubulin-Different-Phenotype (%) [6]: 50% | Total Cell Count [6]: 182 | Population Apoptotic (%) [7]: 45% | Population Fragmented Nuclei (%) [7]: 19% | Population Healthy Nuclei (%) [7]: 60% | Population Hoechst High Intensity Objects (%) [7]: 1% | Population Membrane Permeable-Phenotype (%) [7]: 0% | Population Mitochondria Different-Phenotype (%) [7]: 5% | Population Mitotic Cells (%) [7]: 54% | Population Normal (%) [7]: 98% | Population Pyknosed Nuclei (%) [7]: 20% | Population Tubulin-Different-Phenotype (%) [7]: 20% | Total Cell Count [7]: 122 | Population Apoptotic (%) [8]: 47% | Population Healthy Nuclei (%) [8]: 48% | Population Hoechst High Intensity Objects (%) [8]: 2% | Population Membrane Permeable-Phenotype (%) [8]: 9% | Population Mitochondria Different-Phenotype (%) [8]: 6% | Population Mitotic Cells (%) [8]: 52% | Population Normal (%) [8]: 97% | Population Pyknosed Nuclei (%) [8]: 32% | Population Tubulin-Different-Phenotype (%) [8]: 34% | Total Cell Count [8]: 135 | Population Apoptotic (%) [9]: 47% | Population Fragmented Nuclei (%) [9]: 17% | Population Healthy Nuclei (%) [9]: 71% | Population Hoechst High Intensity Objects (%) [9]: 2% | Population Membrane Permeable-Phenotype (%) [9]: 2% | Population Mitochondria Different-Phenotype (%) [9]: 1% | Population Mitotic Cells (%) [9]: 52% | Population Normal (%) [9]: 97% | Population Pyknosed Nuclei (%) [9]: 10% | Population Tubulin-Different-Phenotype (%) [9]: 19% | Total Cell Count [9]: 167 | Population Apoptotic (%) [10]: 55% | Population Fragmented Nuclei (%) [10]: 29% | Population Healthy Nuclei (%) [10]: 47% | Population Hoechst High Intensity Objects (%) [10]: 6% | Population Membrane Permeable-Phenotype (%) [10]: 6% | Population Mitochondria Different-Phenotype (%) [10]: 8% | Population Mitotic Cells (%) [10]: 44% | Population Normal (%) [10]: 93% | Population Pyknosed Nuclei (%) [10]: 23% | Population Tubulin-Different-Phenotype (%) [10]: 56% | Total Cell Count [10]: 166 | Population Apoptotic (%) [11]: 69% | Population Fragmented Nuclei (%) [11]: 26% | Population Healthy Nuclei (%) [11]: 56% | Population Hoechst High Intensity Objects (%) [11]: 2% | Population Membrane Permeable-Phenotype (%) [11]: 0% | Population Mitochondria Different-Phenotype (%) [11]: 5% | Population Mitotic Cells (%) [11]: 30% | Population Normal (%) [11]: 97% | Population Pyknosed Nuclei (%) [11]: 17% | Population Tubulin-Different-Phenotype (%) [11]: 26% | Total Cell Count [11]: 133 | Population Apoptotic (%) [12]: 63% | Population Fragmented Nuclei (%) [12]: 35% | Population Healthy Nuclei (%) [12]: 42% | Population Membrane Permeable-Phenotype (%) [12]: 6% | Population Mitochondria Different-Phenotype (%) [12]: 11% | Population Mitotic Cells (%) [12]: 36% | Population Pyknosed Nuclei (%) [12]: 21% | Population Tubulin-Different-Phenotype (%) [12]: 44% | Total Cell Count [12]: 141
